Measured values reported in ChEMBL document CHEMBL2146379, “Antimetastatic effect of sulfamate carbonic anhydrase IX inhibitors in breast carcinoma xenografts” (J Med Chem, 2012).
The source made the active and inactive calls. The calls are words filed in the database; no cut-off is given here.

Experiments:
HCT-116 [1] = experiment: Antimetastatic activity against human HCT116 cells assessed as stimulation of cell migration under anoxic condition at 33 uM after 24 hrs by scratch-wound assay; assay type: functional
How it was run: (§1)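 Scratch-wound migration in confluent monolayers of RPMI 1640/10% FCS/2 mM glutamine-grown cells (eGFP-tagged MDA-MB-231, WRO, FTC-133; untagged RT112, HCT116). Incubation 24 h in normoxia or anoxia with DMSO or inhibitor at increasing concentrations (3.3, 10, 33 μM tested). Wound closure imaged by fluorescence. n = 3 per concentration per cell line; mean ± SEM, Student's t test.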

MDA-MB-231 [2] = experiment: Cytotoxicity against EGFP tagged human MDA-MB-231 cells expressing CA9 at 100 uM; assay type: functional, cell-based
Mus musculus [3] = experiment: Toxicity in nu/nu CBA mouse xenografted with EGFP tagged human MDA-MB-231 cells expressing CA9 assessed as change in body weight at 10 mg/kg, ip administered 5 days on 2 days off; assay type: organism-based; design: dose 10 mg/kg, route intraperitoneal; settings: in vivo
How it was run: (§2)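 Female nu/nu CBA mice, 10−12 weeks old, 8 per group, injected orthotopically into the fourth inguinal nipple with eGFP-MDA-MB-231 cells (5 × 10⁷ cells/mL in 1:1 serum-free RPMI/Matrigel). From 150 mm³ tumors, dosed 10 mg/kg ip daily (saline, 4% DMSO), 5 days on/2 off. Callipers 3×/week; health checked daily; body weight tracked. Culled at 1000 mm³; lung metastasis by ex vivo clonogenic assay.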

MDA-MB-231 [4] = experiment: Antimetastatic activity against EGFP tagged human MDA-MB-231 cells expressing CA9 assessed as inhibition of cell migration under anoxic condition at 3.3 uM after 24 hrs by scratch-wound assay; assay type: functional; settings: MDA-MB-231, 24 h; how it was run: as §1
MDA-MB-231 [5] = experiment: Antimetastatic activity against EGFP tagged human MDA-MB-231 cells expressing CA9 assessed as inhibition of cell migration under anoxic condition at 10 uM after 24 hrs by scratch-wound assay; assay type: functional; settings: MDA-MB-231, 24 h; how it was run: as §1
RT-112 = experiment: Antimetastatic activity against CA9 deficient human RT112 cells assessed as inhibition of cell migration under anoxic condition at 33 uM after 24 hrs by scratch-wound assay; assay type: functional, cell-based; how it was run: as §1
HCT-116 [6] = experiment: Antimetastatic activity against human HCT116 cells xenografted in mouse assessed as inhibition of lung metastasis; assay type: functional
MDA-MB-231 [7] = experiment: Antitumor activity against EGFP tagged human MDA-MB-231 cells expressing CA9 xenografted in nu/nu CBA mouse assessed as tumor growth inhibition at 10 mg/kg, ip administered 5 days on 2 days off; assay type: functional, organism-based; design: dose 10 mg/kg; how it was run: as §2
MDA-MB-231 [8] = experiment: Antimetastatic activity against EGFP tagged human MDA-MB-231 cells expressing CA9 assessed as inhibition of cell migration under anoxic condition at 33 uM after 24 hrs by scratch-wound assay; assay type: functional; settings: MDA-MB-231, 24 h; how it was run: as §1
FTC-133 = experiment: Antimetastatic activity against EGFP tagged human FTC-133 cells expressing CA9 assessed as inhibition of cell migration under anoxic condition at 33 uM after 24 hrs by scratch-wound assay; assay type: functional, cell-based; how it was run: as §1
MDA-MB-231 [9] = experiment: Antimetastatic activity against EGFP tagged human MDA-MB-231 cells expressing CA9 assessed as inhibition of cell spreading under normoxic condition at 33 uM after 60 mins by phalloidin staining; assay type: functional, cell-based
[10] = Antimetastatic activity against EGFP tagged human WRO cells expressing CA9 assessed as inhibition of cell migration under anoxic condition at 100 uM after 24 hrs by scratch-wound assay; assay type: functional
MDA-MB-231 [11] = experiment: Antimetastatic activity against EGFP tagged human MDA-MB-231 cells expressing CA9 assessed as inhibition of cell spreading under anoxic condition at 33 uM after 60 mins by phalloidin staining; assay type: functional, cell-based
Mus musculus [12] = experiment: Toxicity in nu/nu CBA mouse xenografted with EGFP tagged human MDA-MB-231 cells expressing CA9 assessed as signs of intolerance at 10 mg/kg, ip administered 5 days on 2 days off; assay type: organism-based; design: dose 10 mg/kg, route intraperitoneal; settings: in vivo; how it was run: as §2
MDA-MB-231 [13] = experiment: Antimetastatic activity against EGFP tagged human MDA-MB-231 cells expressing CA9 xenografted in nu/nu CBA mouse tumor assessed as reduction in metastasic burden in lungs at 10 mg/kg, ip, administered 5 days on 2 days off measured on day 10 by clonogenic assay; assay type: functional, organism-based; design: dose 10 mg/kg; how it was run: as §2
MDA-MB-231 [14] = experiment: Antimetastatic activity against EGFP tagged human MDA-MB-231 cells expressing CA9 assessed as inhibition of cell migration under anoxic condition after 24 hrs by scratch-wound assay; assay type: functional, cell-based; how it was run: as §1
Carbonic anhydrase 9 = Carbonic anhydrase 9 (Homo sapiens, UniProt Q16790); experiment: Inhibition of human recombinant transmembrane CA9 preincubated for 15 mins by stopped-flow CO2 hydration method
How it was run: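 Stopped-flow CO₂ hydration with in-house recombinant human CA, CO₂ 1.7−17 mM. Inhibitor diluted in water from 0.1 mM stock down to 0.01 nM, preincubated with enzyme 15 min at room temperature. Initial velocity from ≥6 traces of the first 5−10% of reaction, uncatalyzed rate subtracted.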

MDA-MB-231 [15] = experiment: Antimetastatic activity against EGFP tagged human MDA-MB-231 cells expressing CA9 assessed as inhibition of cell migration under normoxic condition after 24 hrs by scratch-wound assay; assay type: functional, cell-based; how it was run: as §1

SMILES: Cc1cc(C)cc(NC(=O)Nc2ccc(OS(N)(=O)=O)cc2)c1
- Activity (HCT-116 [1]): 44%
- Activity (MDA-MB-231 [2]): Active
- Activity (Mus musculus [3]): Non-toxic
- inhibition at 3.3 µM (MDA-MB-231 [4]): 5%
- inhibition at 10 µM (MDA-MB-231 [5]): 21%
- inhibition (RT-112): inactive
- inhibition (HCT-116 [6]): inactive
- growth inhibition (GI) (MDA-MB-231 [7]): inactive
- inhibition at 33 µM (MDA-MB-231 [8]): 50%
- inhibition (FTC-133): Active
- inhibition (MDA-MB-231 [9]): inactive
- inhibition at 100 µM [10]: 41%
- inhibition (MDA-MB-231 [11]): Active
- Activity (Mus musculus [12]): Non-toxic
- Activity (MDA-MB-231 [13]): Active

SMILES: CN(C)c1ccc(NC(=O)Nc2ccc(OS(N)(=O)=O)cc2)cc1
- inhibition (MDA-MB-231 [14]): inactive
- Ki (Carbonic anhydrase 9): 9 nM

SMILES: NS(=O)(=O)Oc1ccc(NC(=O)Nc2ccc(Oc3ccccc3)cc2)cc1
- inhibition at 33 µM (MDA-MB-231 [8]): 49%

SMILES: NS(=O)(=O)Oc1ccc(NC(=O)Nc2ccc([N+](=O)[O-])cc2)cc1
- inhibition (MDA-MB-231 [15]): Active
- inhibition (MDA-MB-231 [14]): Active

SMILES: NS(=O)(=O)Oc1ccc(-[n+]2c(-c3ccccc3)cc(-c3ccccc3)cc2-c2ccccc2)cc1
- inhibition (MDA-MB-231 [14]): inactive
- Ki (Carbonic anhydrase 9): 14 nM

SMILES: NS(=O)(=O)Oc1ccc(NC(=O)Nc2c(F)c(F)c(F)c(F)c2F)cc1
- inhibition at 33 µM (MDA-MB-231 [8]): 32%

SMILES: NS(=O)(=O)Oc1ccc(NC(=O)Nc2ccc(Cl)cc2)cc1
- inhibition (MDA-MB-231 [15]): Active
- inhibition (MDA-MB-231 [14]): Active

SMILES: COc1ccc(NC(=O)Nc2ccc(OS(N)(=O)=O)cc2)cc1
- inhibition (MDA-MB-231 [14]): inactive

SMILES: NS(=O)(=O)Oc1ccc(NC(=S)Nc2ccc(-c3c4ccc(=O)cc-4oc4cc(O)ccc34)c(C(=O)O)c2)cc1
- inhibition (MDA-MB-231 [14]): inactive

SMILES: NS(=O)(=O)Oc1ccc(NC(=O)Nc2ccc(F)cc2)cc1
- inhibition (MDA-MB-231 [15]): Active
- inhibition (MDA-MB-231 [14]): Active
